Data set [1] deals with T1, Tubulin (Homo sapiens) (UniProt P68371+Q9H4B7+P0DPH7+P68366+Q13509+Q71U36+P04350+Q3ZCM7+P07437+P68363+Q9BQE3+Q6PEY2+Q13885+Q9BVA1+Q9BUF5). Description: Inhibition of [3H]colchicine binding to tubulin (unknown origin) at 5 uM relative to control. Type of data set: protein-complex assay. The procedure, abridged:
(§1)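 Colchicine-site competition: 0.5 μM tubulin with 5.0 μM [3H]colchicine and inhibitor at 5.0 μM, or 25 μM where stated.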

The test system of data set [2] is VL51. Description: Induction of cell cycle arrest in human VL51 cells assessed as increase in mitotic cells at 0.5 to 1 uM incubated for 24 hrs by PI staining based flow cytometry analysis. Type of data set: functional. The conditions noted are these: dose 0.5-1 µM. For orientation: A flow cytometer gives signals particle by particle.
Data set [3] addresses T1, Tubulin (Homo sapiens). Description: Inhibition of [3H]colchicine binding to tubulin (unknown origin) at 25 uM relative to control. The format is protein-complex assay. The procedure, abridged: as §1
In data set [4] the test system is CCRF-CEM. Description: Induction of cell cycle arrest in human CCRF-CEM cells assessed as accumulation of cells at G2/M phase at 10 uM incubated for 24 hrs by PI staining based flow cytometry analysis. Type of data set: functional. The procedure, abridged:
(§2)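 Seeding in 6-well plates, 2 mL medium: A549 5×10^4, CCRF-CEM 2.5×10^5, VL51 2.0×10^5. 24 h treatment, A549 detached with trypsin-EDTA. Cells fixed in 70% ice-cold ethanol, PI-labelled, analysed by flow cytometry. Mean of two independent experiments.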

Data set [5] has as its system A549. Description: Induction of cell cycle arrest in human A549 cells assessed as accumulation of cells at G2/M phase at 5 uM incubated for 24 hrs by PI staining based flow cytometry analysis. The format is functional. The procedure, abridged: as §2
Data set [6] can be described thus: Cytotoxicity against PHA-induced human PBL cells assessed as inhibition of cell growth measured after 72 hrs by MTT assay. The format is toxicity, cell-based. To be noted: PHA-induced human peripheral blood lymphocytes (PBL). (In general: Tetrazolium dyes change colour on reduction, which living cells bring about.)
Data set [7] in a line: Cytotoxicity against resting human PBL cells assessed as inhibition of cell growth measured after 72 hrs by MTT assay. The format is toxicity, cell-based. The conditions noted are these: resting human peripheral blood lymphocytes (PBL).
The target of data set [8] is Tubulin. As to the kind of experiment: Inhibition of tubulin assembly (unknown origin). The format is protein-complex assay, Homo sapiens.
In data set [9] the test system is VL51. Description: Induction of cell cycle arrest in human VL51 cells assessed as accumulation of cells at G2/M phase at 5 uM incubated for 24 hrs by PI staining based flow cytometry analysis. Type of data set: functional. The procedure, abridged: as §2
Data set [10] deals with VL51. Description: Induction of mitochondrial membrane potential depolarization in human VL51 cells at 0.5 to 1 uM measured after 24 hrs by JC-1 fluorescent dye based flow cytometry analysis. The format is functional, cell-based. The conditions noted are these: dose 0.5-1 µM. Summed up:
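VL51 cells treated 24 h at 0.5 and 1.0 μM, labelled with JC-1, analysed by flow cytometry in FL1 and FL2 channels.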

pIC50: −log10 of the molar value. The source made the active and inactive calls. The rule behind the calls is not given here.

What is called inhibition is the percentage by which the read-out fell short of the control. High values mean strong suppression, low ones little suppression. The term IC50 denotes the concentration that inhibits the measured activity by half. A word on the pIC50: it is the negative decadic logarithm of the IC50, by convention in mol/L. As to `COc1ccc(Cn2cc3c(c2-c2ccccc2)CCCc2cnoc2-3)cc1`, the inhibition came out at 1.8% in [1] and 19% in data set [3]. Further, the outcome in data set [2] and in [10] was inactive. In addition, the outcome in [4], in data set [5] and in data set [9] was Active. Besides, the IC50 at 72 h in [6] and in data set [7] was above 10 µM throughout. This molecule also gave a pIC50 in data set [8] of 5.96.
In data set [1], `COc1ccc(Cn2cc3c(c2-c2ccc(OC)cc2)CCCc2cnoc2-3)cc1` came in with an inhibition of 7.7%. Further, the pIC50 in data set [8] is 5.34.

The values are drawn from ChEMBL document CHEMBL5321217, “Identification of pyrrolo[3',4':3,4]cyclohepta[1,2-d][1,2]oxazoles as promising new candidates for the treatment of lymphomas” (Eur J Med Chem, 2023).
